The text below walks through data of ChEMBL document CHEMBL1123284, “Structure-activity relationships for the competitive angiotensin antagonist [sarcosine,O-methyltyrosine4]angiotensin II (sarmesin)” (J Med Chem, 1986).

Where only a bound is given, the exact number is not on record here.

The target in assay [1] is T1, Angiotensin II receptor (Rattus norvegicus, UniProt P29089+P25095+P35351).
T1 sequence (P29089 whole entry): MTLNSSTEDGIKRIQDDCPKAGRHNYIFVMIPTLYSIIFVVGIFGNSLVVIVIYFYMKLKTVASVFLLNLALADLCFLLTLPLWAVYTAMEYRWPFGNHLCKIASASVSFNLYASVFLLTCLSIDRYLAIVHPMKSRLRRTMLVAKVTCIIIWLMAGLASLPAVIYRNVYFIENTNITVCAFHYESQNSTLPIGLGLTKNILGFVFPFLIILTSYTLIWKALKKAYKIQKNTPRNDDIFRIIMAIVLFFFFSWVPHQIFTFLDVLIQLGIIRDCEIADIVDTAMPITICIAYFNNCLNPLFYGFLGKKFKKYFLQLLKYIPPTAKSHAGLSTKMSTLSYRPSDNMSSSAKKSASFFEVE
T1 sequence (P25095 whole entry): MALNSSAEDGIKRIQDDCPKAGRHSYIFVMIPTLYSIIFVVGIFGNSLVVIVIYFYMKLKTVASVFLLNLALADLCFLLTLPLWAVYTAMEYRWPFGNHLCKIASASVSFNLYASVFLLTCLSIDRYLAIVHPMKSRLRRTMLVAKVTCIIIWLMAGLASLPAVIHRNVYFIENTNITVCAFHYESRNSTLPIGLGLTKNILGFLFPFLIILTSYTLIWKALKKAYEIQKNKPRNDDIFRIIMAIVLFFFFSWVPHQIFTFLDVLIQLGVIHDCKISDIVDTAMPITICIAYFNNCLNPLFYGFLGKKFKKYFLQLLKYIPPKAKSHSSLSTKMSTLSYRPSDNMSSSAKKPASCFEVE
T1 sequence (P35351 whole entry): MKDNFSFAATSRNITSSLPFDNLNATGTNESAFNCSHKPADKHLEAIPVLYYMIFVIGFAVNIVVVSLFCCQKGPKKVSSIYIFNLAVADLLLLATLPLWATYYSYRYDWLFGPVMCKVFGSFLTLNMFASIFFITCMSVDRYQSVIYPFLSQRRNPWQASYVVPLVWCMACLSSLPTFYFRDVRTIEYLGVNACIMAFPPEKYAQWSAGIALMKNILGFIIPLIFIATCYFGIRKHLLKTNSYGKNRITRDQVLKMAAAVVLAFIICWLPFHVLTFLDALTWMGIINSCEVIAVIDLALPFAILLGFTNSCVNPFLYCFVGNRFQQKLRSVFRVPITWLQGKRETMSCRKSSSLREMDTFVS
Kind of assay: Angiotensin II receptor antagonist activity was tested in rat isolated uterus assay using [Asp1,Ile5]ANG II (human angiotensin II) as the standard. The class given is functional, tissue-based. The method, boiled down:
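Defatted, halved uterine horns from diethylstilbestrol-primed virgin Sprague-Dawley rats (150–250 g), at 1 g tension in a 3-mL bath at pH 7.0, oxygen-gassed (150 mM NaCl, 5.6 mM KCl, 0.18 mM CaCl2, 1.8 mM NaHCO3, 1.4 mM glucose). Isotonic recording of contraction. pA2 is the negative log of the antagonist concentration that cuts the response to an EC50 dose of human ANG II down to the response to half the EC50 dose. Mean ± SEM.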

The target in assay [2] is T2, Angiotensin II receptor (Rattus norvegicus) (UniProt P29089+P25095+P35351). Description: Angiotensin II receptor agonist activity was tested in rat isolated uterus assay using [Asp1,Ile5]ANG II (human angiotensin II) as the standard. The class given is functional, tissue-based. Summed up: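 Uterine horns from diethylstilbestrol-primed virgin Sprague-Dawley rats (150–250 g), defatted and halved. Each half held at 1 g tension in a 3-mL bath at pH 7.0, oxygen-gassed (150 mM NaCl, 5.6 mM KCl, 0.18 mM CaCl2, 1.8 mM NaHCO3, 1.4 mM glucose). Contractions recorded isotonically. Agonism measured by matching each response to an equivalent response to human ANG II. Mean ± SEM.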

For assay [3], the target named is T2, Angiotensin II receptor (Rattus norvegicus). Description: Compound was evaluated for the antagonistic activity against rat Angiotensin II receptor by using isometric bioassay system. The class given is functional.

Regarding `CCOc1ccc(C[C@H](NC(=O)[C@@H](NC(=O)[C@H](CCCN=C(N)N)NC(=O)CNC)C(C)C)C(=O)N[C@H](C(=O)N[C@@H](Cc2c[nH]cn2)C(=O)N2CCC[C@H]2C(=O)N[C@@H](Cc2ccccc2)C(=O)O)[C@@H](C)CC)cc1`, in assay [1], the pA2 (commonly the negative logarithm of the molar antagonist concentration that doubles the agonist concentration needed for the same response) was under 6. Also, the Activity in assay [2] came to 0.2%. `CC[C@H](C)[C@H](NC(=O)[C@H](Cc1ccc(OC)cc1)NC(=O)[C@@H](NC(=O)[C@H](CCCN=C(N)N)NC(=O)[C@@H]1CCCN1)C(C)C)C(=O)N[C@@H](Cc1c[nH]cn1)C(=O)N1CCC[C@@H]1C(=O)N[C@@H](Cc1ccccc1)C(=O)O` had an Activity in assay [2] of 0.3%. For `CC[C@H](C)[C@H](NC(=O)[C@@H](Cc1ccc(O)cc1)NC(=O)[C@@H](NC(=O)[C@H](CCCN=C(N)N)NC(=O)CNC)C(C)C)C(=O)N[C@@H](Cc1c[nH]cn1)C(=O)N1CCC[C@H]1C(=O)N[C@@H](Cc1ccccc1)C(=O)O`, the pA2 in assay [1] is reported as under 6.5. In the case of `CC[C@H](C)[C@H](NC(=O)[C@@H]1C[C@@H](O)CN1C(=O)[C@@H](NC(=O)[C@H](CCCN=C(N)N)NC(=O)CNC)C(C)C)C(=O)N[C@@H](Cc1c[nH]cn1)C(=O)N1CCC[C@@H]1C(=O)N[C@@H](Cc1ccccc1)C(=O)O`, the Activity in assay [2] was under 0.1%. `CC[C@H](C)[C@H](NC(=O)C1CCCN1C(=O)[C@H](Cc1c[nH]cn1)NC(=O)[C@@H](NC(=O)[C@H](Cc1ccc(O)cc1)NC(=O)[C@@H](NC(=O)[C@H](CCCN=C(N)N)NC(=O)CNC)C(C)C)[C@@H](C)CC)C(=O)O` (single isomer, unassigned) had an Activity in assay [2] of under 0.1%.

In the case of `CC[C@H](C)[C@H](NC(=O)[C@H](Cc1ccc(OC)cc1)NC(=O)[C@@H](NC(=O)[C@H](CCCN=C(N)N)NC(=O)[C@H](C)N)C(C)C)C(=O)N[C@@H](Cc1c[nH]cn1)C(=O)N1CCC[C@@H]1C(=O)N[C@@H](Cc1ccccc1)C(=O)O`, the Activity in assay [2] was under 0.1%. Regarding `CC[C@H](C)[C@H](NC(=O)[C@@H](NC(=O)[C@H](CCCN=C(N)N)NC(=O)CNC)C(C)C)C(=O)N[C@H](C(=O)N[C@@H](Cc1c[nH]cn1)C(=O)N1CCC[C@@H]1C(=O)N[C@@H](Cc1ccccc1)C(=O)O)[C@@H](C)CC`, the Activity in assay [2] was determined as 0.2%. Compound `CC[C@H](C)[C@H](NC(=O)[C@@H](NC(=O)[C@@H](NC(=O)[C@H](CCCN=C(N)N)NC(=O)CNC)C(C)C)[C@@H](C)O)C(=O)N[C@@H](Cc1c[nH]cn1)C(=O)N1CCC[C@H]1C(=O)N[C@@H](Cc1ccccc1)C(=O)O` gave a pA2 in assay [1] of under 6. Same read-out and setting: to `CC[C@H](C)[C@H](NC(=O)[C@@H]1C[C@@H](O)CN1C(=O)[C@@H](NC(=O)[C@H](CCCN=C(N)N)NC(=O)CNC)C(C)C)C(=O)N[C@@H](Cc1c[nH]cn1)C(=O)N1CCC[C@H]1C(=O)N[C@@H](Cc1ccccc1)C(=O)O` belongs under 5. Regarding `CC[C@H](C)[C@H](NC(=O)[C@H]1CCCN1C(=O)[C@H](Cc1c[nH]cn1)NC(=O)[C@@H](NC(=O)[C@@H](Cc1ccc(O)cc1)NC(=O)[C@@H](NC(=O)[C@H](CCCN=C(N)N)NC(=O)CNC)C(C)C)[C@@H](C)CC)C(=O)O`, in assay [2], the Activity is under 0.1%. As for `CC[C@H](C)[C@H](NC(=O)[C@@H](NC(=O)[C@@H](NC(=O)[C@H](CCCN=C(N)N)NC(=O)CNC)C(C)C)[C@H](C)O)C(=O)N[C@@H](Cc1c[nH]cn1)C(=O)N1CCC[C@@H]1C(=O)N[C@@H](Cc1ccccc1)C(=O)O`, the Activity in assay [2] came to 2%. In assay [1], `CC[C@H](C)[C@H](NC(=O)[C@H](Cc1ccc(OC)cc1)NC(=O)[C@@H](NC(=O)[C@H](CCCN=C(N)N)NC(=O)[C@@H]1CCCN1)C(C)C)C(=O)N[C@@H](Cc1c[nH]cn1)C(=O)N1CCC[C@H]1C(=O)N[C@@H](Cc1ccccc1)C(=O)O` registered a pA2 of under 6.

`CC[C@H](C)[C@H](NC(=O)[C@@H](Cc1ccc(O)cc1)NC(=O)[C@@H](NC(=O)[C@H](CCCN=C(N)N)NC(=O)CNC)C(C)C)C(=O)N[C@@H](Cc1c[nH]cn1)C(=O)N1CCC[C@@H]1C(=O)N[C@@H](Cc1ccccc1)C(=O)O`: the Activity in assay [2] came to 2%. On to `CC[C@H](C)[C@H](NC(=O)[C@H](Cc1ccc(OC)cc1)NC(=O)[C@@H](NC(=O)[C@H](CCCN=C(N)N)NC(=O)[C@H](C)N)C(C)C)C(=O)N[C@@H](Cc1c[nH]cn1)C(=O)N1CCC[C@H]1C(=O)N[C@@H](Cc1ccccc1)C(=O)O`, for which the pA2 in assay [1] was under 6.

As for `CC[C@H](C)[C@H](NC(=O)[C@@H]1CCCN1C(=O)[C@H](Cc1c[nH]cn1)NC(=O)[C@@H](NC(=O)[C@H](Cc1ccccc1)NC(=O)[C@@H](NC(=O)[C@H](CCCN=C(N)N)NC(=O)CNC)C(C)C)[C@@H](C)CC)C(=O)O`, the pA2 in assay [1] was 6.7. The compound also came in with an Activity in assay [2] of under 0.1%. In the same order, the values of `CC[C@H](C)[C@H](NC(=O)[C@H](Cc1ccccc1)NC(=O)[C@@H](NC(=O)[C@H](CCCN=C(N)N)NC(=O)CNC)C(C)C)C(=O)N[C@@H](Cc1c[nH]cn1)C(=O)N1CCC[C@H]1C(=O)N[C@@H](Cc1ccccc1)C(=O)O` are 7.9 and 22%.

The compound `CC[C@H](C)[C@H](NC(=O)[C@@H](Cc1ccccc1)NC(=O)[C@@H](NC(=O)[C@H](CCCN=C(N)N)NC(=O)CNC)C(C)C)C(=O)N[C@@H](Cc1c[nH]cn1)C(=O)N1CCC[C@@H]1C(=O)N[C@@H](Cc1ccccc1)C(=O)O` displayed a pA2 in assay [1] of under 5.5. Besides, the Activity in assay [2] is under 0.1%. Turning to `CC[C@H](C)[C@H](NC(=O)[C@@H]1CCCN1C(=O)[C@H](Cc1c[nH]cn1)NC(=O)[C@@H](NC(=O)[C@H](Cc1ccc(OC)cc1)NC(=O)[C@@H](NC(=O)[C@H](CCCN=C(N)N)NC(=O)CNC)C(C)C)[C@@H](C)CC)C(=O)O`, the pA2 in assay [1] is 6.6. The Activity in assay [2] was under 0.1%.

`CC[C@H](C)[C@H](NC(=O)[C@@H](NC(=O)[C@H](CCCN=C(N)N)NC(=O)CNC)C(C)C)C(=O)N[C@H](C(=O)N[C@@H](Cc1c[nH]cn1)C(=O)N1CCC[C@H]1C(=O)N[C@@H](Cc1ccccc1)C(=O)O)[C@@H](C)CC` displayed a pA2 in assay [1] of under 6.

In the case of `CC[C@H](C)[C@H](NC(=O)[C@H]1CCCN1C(=O)[C@H](Cc1c[nH]cn1)NC(=O)[C@@H](NC(=O)[C@@H](Cc1ccccc1)NC(=O)[C@@H](NC(=O)[C@H](CCCN=C(N)N)NC(=O)CNC)C(C)C)[C@@H](C)CC)C(=O)O`, the pA2 in assay [1] was under 5. In assay [2], this compound gave an Activity of under 0.1%. Take `CC[C@H](C)[C@H](NC(=O)[C@H](Cc1ccc(OC)cc1)NC(=O)[C@@H](NC(=O)[C@H](CCCN=C(N)N)NC(=O)CNC)C(C)C)C(=O)N[C@@H](Cc1c[nH]cn1)C(=O)N1CCC[C@H]1C(=O)N[C@@H](Cc1ccccc1)C(=O)O`: the figures for the Activity in assay [3] and in assay [2] were 8.1 and under 0.1%, respectively. In assay [1], this compound returned a pA2 of 7.5.
